From PubChem BioAssay AID602223 (Southern Research Specialized Biocontainment Screening …, 2012)
Results filed as inconclusive are left out. Active and inactive are the calls of the source.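 The calls were made as follows: active = inhibition of 30% or more at any tested concentration; inactive = the rest, inconclusive results apart.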

Biological target: M1-family alanyl aminopeptidase (Plasmodium falciparum 3D7)
Test: PfM1AAP enzyme inhibition, dose response, selectivity assay for PfM17LAP inhibitor project, biochemical, QFRET, H-Leu-NHMec substrate, set 2 (AID 602223)
Settings: recombinant PfM1AAP, H-Leu-NHMec fluorogenic cleavage; for inhibition: at 100 µM (top of the series)
Procedure, shortened: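 assay system = recombinant protease | amount = enzyme at 5 µg/mL final | medium = Tris buffer, pH 7.5, containing CoCl2 | timing = 90 min enzyme reaction at room temperature | signal = fluorescence, ex 370 nm, em 460 nm | measure = IC50 from dose-response curve fit, top and bottom fixed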

| IC50 [µM] | inhibition | SMILES |
| --- | --- | --- |
| – | inactive | CCCCOc1ccc(CNc2c(N(C)O)c(=O)c2=O)cc1 |
| 14 | – | CCCCOc1ccc(CC(=O)NO)cc1 |
| – | inactive | CN(O)C(=O)Cc1ccc(OCc2ccccc2)cc1 |
| – | inactive | CCCCOc1ccc(CC(=O)O)cc1 |
| 99.1 | – | CCCCOc1ccc(C(=O)NO)cc1 |
| – | inactive | COC(=O)Cc1ccc(OCCN(C)C)cc1 |
| – | inactive | CCCOc1ccc(CC(=O)OC)cc1 |
| 7 | – | CCOc1ccc(CC(=O)NO)cc1 |
| – | inactive | CCCCOc1ccc(CC(=O)N(C)O)cc1 |

More lines, now with the values behind:

| SMILES | IC50 [µM] | inhibition |
| --- | --- | --- |
| COc1ccc(CC(=O)NO)cc1 | 4.58 | – |
| O=C(Cc1ccc(Oc2ccccc2)cc1)NO | 5.45 | – |
| COc1ccc(CCCC(=O)NO)cc1 | 95.8 | – |
| CC(C)COc1ccc(CC(=O)NO)cc1 | 23.2 | – |
| O=C(Cc1ccc2c(c1)CCCC2)NO | 1.41 | – |
| CC(C)(C(=O)NO)c1ccccc1 | – | inactive |
| CCCCOc1ccc(CNc2c(N(O)Cc3ccccc3)c(=O)c2=O)cc1 | – | inactive |
| CCCCCCCCCC(=O)NO | 13.3 | – |
| O=C(Cc1ccc(OCc2ccccc2)cc1)NO | 2.89 | – |
| Cc1ccc(CC(=O)NO)cc1 | 5.77 | – |
| CCCCc1ccc(CC(=O)NO)cc1 | 2.57 | – |
